Results taken from ChEMBL document CHEMBL1255243, “Resistance of Porphyromonas gingivalis ATCC 33277 to direct killing by antimicrobial peptides is protease independent” (2008).
Active and inactive are the calls of the source. No cut-off for these calls is given here.

Key:
Porphyromonas gingivalis [1] = assay: Antibacterial activity against protease deficient Porphyromonas gingivalis KDP136; type: functional
Escherichia coli [2] = assay: Antibacterial activity against Escherichia coli ATCC 25922 assessed as growth inhibition at 100 ug/ml following preincubation of compound with supernatant of Porphyromonas gingivalis ATCC 33277; type: functional, organism-based
Procedure, shortened: (§1)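 Peptide preincubated with filter-sterilized stationary-phase culture supernatant (20% final) for set times, then 10 µl added to 190 µl E. coli overnight culture (diluted 1:5,000 in BHI, sonicated 1 min); peptide 100 μg/ml final on cells; aerobic growth; OD650 read; % inhibition relative to no-peptide (0%) and medium-preincubated peptide (100%); three independent experiments in triplicate, mean ± SD.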

Streptococcus mutans [3] = assay: Antibacterial activity against Streptococcus mutans ATCC 27351 assessed as growth inhibition at 100 ug/ml following preincubation of compound with supernatant of Porphyromonas gingivalis ATCC 33277; type: functional, organism-based
Procedure, shortened: (§2)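 Peptide at 100 μg/ml incubated with filter-sterilized stationary-phase culture supernatant (20% final) for set times; 10 µl added to 190 µl S. mutans overnight culture diluted 1:10 in BHI and sonicated 1 min; grown at 37°C, 5% CO2; OD650 read; % inhibition relative to no-peptide (0%) and medium-preincubated peptide (100%); three experiments in triplicate, mean ± SD.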

Streptococcus mutans [4] = assay: Antibacterial activity against Streptococcus mutans ATCC 27351 assessed as growth inhibition at 100 ug/ml following preincubation of compound with supernatant of Aggregatibacter actinomycetemcommitans ATCC 29523; type: functional, organism-based; procedure, shortened: as §2
Escherichia coli [5] = assay: Antibacterial activity against Escherichia coli ATCC 25922 assessed as growth inhibition at 100 ug/ml following preincubation of compound with supernatant of Aggregatibacter actinomycetemcommitans ATCC 29523; type: functional, organism-based; procedure, shortened: as §1
Porphyromonas gingivalis [6] = assay: Antibacterial activity against Porphyromonas gingivalis ATCC 33277; type: functional, organism-based
Procedure, shortened: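 Increasing amounts of peptide were added to a growing anaerobic P. gingivalis culture. Percent growth inhibition was calculated relative to untreated cells (0%). Means ± SD of three independent experiments.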

Streptococcus mutans [7] = assay: Antibacterial activity against Streptococcus mutans ATCC 27351 assessed as growth inhibition at 5 ug/ml following preincubation of compound with supernatant of Porphyromonas gingivalis ATCC 33277; type: functional, organism-based
Procedure, shortened: (§3)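 Stationary-phase P. gingivalis or A. actinomycetemcomitans cultures were spun 10 min at 10,000 × g and the supernatant filter-sterilised (0.2 μm). Peptide was preincubated with 20% (final) filtrate for varying times. It was then added to S. mutans (overnight culture diluted 1:10 in BHI, bath-sonicated 1 min), grown at 37°C in 5% CO2, and read at OD650. % inhibition: no-peptide = 0%, fresh-medium-preincubated peptide = 100%. Mean ± SD, three independent experiments.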

Streptococcus mutans [8] = assay: Antibacterial activity against Streptococcus mutans ATCC 27351 assessed as growth inhibition at 5 ug/ml following preincubation of compound with supernatant of Aggregatibacter actinomycetemcommitans ATCC 29523; type: functional, organism-based; procedure, shortened: as §3
Porphyromonas gingivalis [9] = assay: Binding affinity to membranes of Porphyromonas gingivalis KDP136 using Alexa Fluor-labeled compound at 0.8 mg/ml by fluorimetric assay
Streptococcus mutans [10] = assay: Antibacterial activity against Streptococcus mutans assessed as growth inhibition at 5 ug/ml following preincubation of compound with supernatant of Porphyromonas gingivalis ATCC 33277
Streptococcus mutans [11] = assay: Antibacterial activity against Streptococcus mutans assessed as growth inhibition at 5 ug/ml following preincubation of compound with supernatant of Aggregatibacter actinomycetemcommitans ATCC 29523
Streptococcus mutans [12] = assay: Antibacterial activity against Streptococcus mutans ATCC 27351 assessed as growth inhibition at 40 ug/ml following preincubation of compound with supernatant of Porphyromonas gingivalis ATCC 33277; type: functional, organism-based; procedure, shortened: as §3
Streptococcus mutans [13] = assay: Antibacterial activity against Streptococcus mutans ATCC 27351 assessed as growth inhibition at 40 ug/ml following preincubation of compound with supernatant of Aggregatibacter actinomycetemcommitans ATCC 29523; type: functional, organism-based; procedure, shortened: as §3
Streptococcus mutans [14] = assay: Antibacterial activity against Streptococcus mutans assessed as growth inhibition at 40 ug/ml following preincubation of compound with supernatant of Porphyromonas gingivalis ATCC 33277
Streptococcus mutans [15] = assay: Antibacterial activity against Streptococcus mutans assessed as growth inhibition at 40 ug/ml following preincubation of compound with supernatant of Aggregatibacter actinomycetemcommitans ATCC 29523

CC[C@H](C)[C@H](NC(=O)[C@H](CCCCN)NC(=O)[C@H](CCC(=O)O)NC(=O)[C@H](CCCCN)NC(=O)[C@H](CO)NC(=O)[C@H](CCCCN)NC(=O)[C@H](CCCNC(=N)N)NC(=O)[C@H](Cc1ccccc1)NC(=O)[C@H](Cc1ccccc1)NC(=O)[C@H](CC(=O)O)NC(=O)CNC(=O)[C@H](CC(C)C)NC(=O)[C@@H](N)CC(C)C)C(=O)NCC(=O)N[C@@H](CCCCN)C(=O)N[C@@H](CCC(=O)O)C(=O)N[C@@H](Cc1ccccc1)C(=O)N[C@@H](CCCCN)C(=O)N[C@@H](CCCNC(=N)N)C(=O)N[C@H](C(=O)N[C@H](C(=O)N[C@@H](CCC(N)=O)C(=O)N[C@@H](CCCNC(=N)N)C(=O)N[C@H](C(=O)N[C@@H](CCCCN)C(=O)N[C@@H](CC(=O)O)C(=O)N[C@@H](Cc1ccccc1)C(=O)N[C@@H](CC(C)C)C(=O)N[C@@H](CCCNC(=N)N)C(=O)N[C@@H](CC(N)=O)C(=O)N[C@@H](CC(C)C)C(=O)N[C@H](C(=O)N1CCC[C@H]1C(=O)N[C@@H](CCCNC(=N)N)C(=O)N[C@H](C(=O)N[C@@H](CCC(=O)O)C(=O)N[C@@H](CO)C(=O)O)[C@@H](C)O)C(C)C)[C@@H](C)CC)C(C)C)[C@@H](C)CC [CATHELICIDIN]
MIC (Porphyromonas gingivalis [1]): > 200 µg/mL
Activity (Escherichia coli [2]): inactive
Activity (Streptococcus mutans [3]): inactive
Activity (Streptococcus mutans [4]): Active
Activity (Escherichia coli [5]): Active

H-ALWKTLLKKVLKAAA-NH2
Activity (Porphyromonas gingivalis [6]): inactive
Activity (Streptococcus mutans [7]): inactive
Activity (Streptococcus mutans [8]): Active
Activity (Porphyromonas gingivalis [9]): inactive
Activity (Streptococcus mutans [10]): inactive
Activity (Streptococcus mutans [11]): Active

H-KRLFKKLLFSLRKY-NH2
Activity (Streptococcus mutans [12]): inactive
Activity (Streptococcus mutans [13]): Active
Activity (Streptococcus mutans [14]): inactive
Activity (Streptococcus mutans [15]): Active
